Compound activity: PubChem, several laboratories
A selection: hits, their analogues and other compounds. The true share with any hit is near 4.6%.
Rtt109 Vps75: inhibitors of C. albicans Rtt109/Vps75 HAT, primary screen, biochemical, ThioGlo CoA-SH fluorescence, plate reader; purified Rtt109/Vps75, 4 h; inhibition, % at 34.9 µM; actives 0.16% (n = 330,000);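 active = inhibition of at least 50% in every replicate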
HDAC3 inhib: HDAC3 deacetylase inhibitors, primary screen, biochemical, fluorescence, cell-free homogeneous; recombinant HDAC3, fluorogenic peptide/trypsin coupled; AID 2718, 2010; inhibition, % at 8.3 µM; actives 0.15% (n = 320,000); Histone deacetylase 3 (Homo sapiens), O15379; in the data active = inhibition above about 26%, passing the limit was not always enough
ALR H2O2 inh: inhibitors of human ALR sulfhydryl oxidase, primary screen, biochemical, H2O2 detection, HRP-luminol luminescence, single point; FAD-linked sulfhydryl oxidase ALR (Homo sapiens), P55789; inhibition, % (test concentration not listed); purified ALR, DTT oxidation; actives 3.8% (n = 290,000); AID 485317, 2010;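 active = mean replicate inhibition above about 79%, with every replicate also reaching it, limit read from the data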
Target sequence (P55789 whole entry, looked up): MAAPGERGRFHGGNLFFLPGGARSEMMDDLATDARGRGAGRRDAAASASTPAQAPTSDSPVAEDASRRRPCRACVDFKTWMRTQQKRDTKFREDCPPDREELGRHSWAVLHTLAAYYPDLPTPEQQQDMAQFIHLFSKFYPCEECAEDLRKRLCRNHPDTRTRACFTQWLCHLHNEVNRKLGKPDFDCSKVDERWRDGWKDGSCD
UCH37 inh: inhibitors of human UCH37 deubiquitinase, primary screen, biochemical, Ub-AMC cleavage, fluorescence; actives 0.33% (n = 330,000); inhibition, % (no concentration beside the values); Ubiquitin carboxyl-terminal hydrolase isozyme L5 (Homo sapiens), Q9Y5K5; purified proteasome/UCH37; AID 588478, 2011;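 active = mean inhibition over replicate wells above about 20%, limit read from the data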;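 also: 0% = compound-free wells with enzyme and 100% = wells lacking proteasome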
Target sequence (Q9Y5K5 whole entry, looked up): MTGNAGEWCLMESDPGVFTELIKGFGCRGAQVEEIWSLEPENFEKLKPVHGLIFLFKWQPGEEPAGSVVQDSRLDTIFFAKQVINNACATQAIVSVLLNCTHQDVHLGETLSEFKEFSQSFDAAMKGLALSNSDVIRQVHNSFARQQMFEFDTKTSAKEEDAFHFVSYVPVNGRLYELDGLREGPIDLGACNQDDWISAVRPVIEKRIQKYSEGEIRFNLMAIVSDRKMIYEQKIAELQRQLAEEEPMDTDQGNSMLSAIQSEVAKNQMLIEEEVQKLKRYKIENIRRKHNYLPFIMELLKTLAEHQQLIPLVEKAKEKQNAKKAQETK
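Material: human UCH37 enzyme supplied as purified proteasome complex. Measure: % inhibition of Ub-AMC cleavage fluorescence. Medium: pH 7.4 Tris-HCl (50 mM) with ovalbumin, ATP-MgCl2, DTT. Times: 30 min preincubation with enzyme, 25 min cleavage at room temperature. Detection: AMC fluorescence intensity at 355/460 nm.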
M18AAP inhibitor: PfM18AAP inhibitors, malaria aminopeptidase, primary screen, biochemical, QFRET, recombinant enzyme | inhibition, % at 7.35 µM | H-Glu-NHMec fluorogenic cleavage | actives 1.2% (n = 290,000) | M18 aspartyl aminopeptidase (Plasmodium falciparum 3D7);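 active = inhibition above the campaign mean inhibition over all tested compounds plus 3 SD, cut at about 28% in these data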;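 also: 0% = plate median of test compound wells and 100% = 2 mM ZnCl2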
FAS TE block: FAS thioesterase domain inhibitors, primary screen, biochemical, fluorescence intensity, uHTS; Fatty acid synthase (Homo sapiens), P49327; recombinant FAS-TE, OMFH fluorogenic substrate, fluorescence endpoint; inhibition, % at 15 µM; actives 0.67% (n = 360,000);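 active = compounds whose normalised, plate-corrected inhibition of enzyme fluorescence in the single-dose primary screen is 50% or more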;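 also: 0% = DMSO with enzyme and 100% = substrate without enzyme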
The depositor's hits bear a star.

CC1(C)CC(=O)C(C2C3=C(CC(C)(C)CC3=O)Oc3ccccc32)C(=O)C1 (stereo unspecified) was read as Rtt109 Vps75 -4, ALR H2O2 inh 6, UCH37 inh 7, M18AAP inhibitor 8 and FAS TE block -1.
`Cc1nn(Cc2ccc(F)cc2)c(Cl)c1C=NNC(=O)c1ccccc1` gave UCH37 inh 1.
Screening COc1ccccc1NC(=O)C(C)Nc1ccc(C)c(Cl)c1 (stereo unspecified) returned Rtt109 Vps75 0, HDAC3 inhib -1, UCH37 inh 3, M18AAP inhibitor -11 and FAS TE block 16.
Screening COc1ccc(/C(C)=N/N2C(=O)c3ccccc3NC2c2ccc(O)c(OC)c2)cc1 (stereo unspecified) returned Rtt109 Vps75 4, HDAC3 inhib 7, ALR H2O2 inh 99*, M18AAP inhibitor 4 and FAS TE block 5.
For Cc1ccccc1NC(=S)Nc1ccc2[nH]c(=O)[nH]c2c1 the results were Rtt109 Vps75 0, HDAC3 inhib -1, ALR H2O2 inh 88*, UCH37 inh 2, M18AAP inhibitor -10 and FAS TE block -6.
For COc1ccc(C=NNC(=O)COc2cccc3cccnc23)cc1OC the results were UCH37 inh 3.
Screening COc1ccc(N2CCN(C(CNS(=O)(=O)c3cccs3)c3cccnc3)CC2)cc1 (stereo unspecified) returned Rtt109 Vps75 2, HDAC3 inhib 3, ALR H2O2 inh 55, UCH37 inh 0, M18AAP inhibitor 0 and FAS TE block -4.
For Cc1cccc(Oc2ccc(N)cc2)c1 the results were Rtt109 Vps75 12, HDAC3 inhib -9, ALR H2O2 inh 98*, UCH37 inh 1, M18AAP inhibitor 3 and FAS TE block -6.
For CC(=O)NS(=O)(=O)c1ccc(NC(=O)/C=C/c2cn(-c3ccccc3)nc2-c2ccccc2)cc1 the results were Rtt109 Vps75 3, HDAC3 inhib 11, ALR H2O2 inh 98*, UCH37 inh 0, M18AAP inhibitor -1 and FAS TE block 4.
For Cc1cc(C)c2nc(NNC(=O)c3ccc(S(=O)(=O)N4CC(C)CC(C)C4)cc3)sc2c1 (stereo unspecified) the results were Rtt109 Vps75 0, HDAC3 inhib 3, ALR H2O2 inh -2, UCH37 inh 0, M18AAP inhibitor 29* and FAS TE block 16.
For CCN1C(=O)CC(N2CCC(Nc3ccc(OC)cc3)CC2)C1=O (stereo unspecified) the results were Rtt109 Vps75 6, HDAC3 inhib -2, ALR H2O2 inh 98*, UCH37 inh 1, M18AAP inhibitor 7 and FAS TE block -3.
For O=C(NN=Cc1ccncc1)c1cccc(NN=Cc2ccncc2)c1 the results were UCH37 inh 12.
For C(=NNc1nc2ccccc2[nH]1)C1CCCCC1 the results were UCH37 inh -2.
Screening COc1ccc(OC)c(S(=O)(=O)NNC(=S)Nc2ccc3c(c2)OCO3)c1 returned Rtt109 Vps75 8, HDAC3 inhib 11, ALR H2O2 inh 94*, UCH37 inh 1, M18AAP inhibitor 22 and FAS TE block -5.
Screening O=C(CSc1nnc2ccccn12)c1ccc(Cl)cc1 returned Rtt109 Vps75 1, HDAC3 inhib 2, ALR H2O2 inh 85*, UCH37 inh 5, M18AAP inhibitor -1 and FAS TE block -2.
`O=c1c(C=NO)coc2ccc3ccccc3c12` gave UCH37 inh 0.
CCCCCCCCCCCCN1[C@@H](CC(=O)O)c2cc(C(F)(F)F)ccc2S1(=O)=O was read as Rtt109 Vps75 inconclusive, HDAC3 inhib 11, ALR H2O2 inh 98*, UCH37 inh 4 and FAS TE block 58*.
`CCOC(=O)C1CCCN(C(=S)Nc2ccc(Nc3ccccc3)cc2)C1` (stereo unspecified) gave Rtt109 Vps75 2, HDAC3 inhib 9, ALR H2O2 inh 97*, UCH37 inh 2, M18AAP inhibitor 12 and FAS TE block 4.
Screening CC(=O)Nc1ccc(SCC(=O)NC(=O)c2ccc(S(=O)(=O)N(C)C)cc2)cc1 returned Rtt109 Vps75 inconclusive, HDAC3 inhib -5, ALR H2O2 inh 99*, UCH37 inh 4 and FAS TE block -6.
`O=C(NN=C1CCCc2ccccc21)c1ccc([N+](=O)[O-])cc1` gave UCH37 inh 5.
Screening COc1ccc(OC)c(C=NNC(=O)c2ccc(N(C)S(=O)(=O)c3ccccc3)cc2)c1 returned UCH37 inh -156.
Screening COc1ccc2nc(NC(=O)Nc3ccccc3OC)sc2c1 returned Rtt109 Vps75 0, HDAC3 inhib 6, ALR H2O2 inh -13, UCH37 inh 1, M18AAP inhibitor 0 and FAS TE block 11.
For Oc1cc2c(c(Cl)c1O)CCNCC2c1ccccc1 (stereo unspecified) the results were Rtt109 Vps75 8, HDAC3 inhib 2, ALR H2O2 inh 99*, UCH37 inh 5 and FAS TE block -5.
`Cc1ccc(NC(=S)NN=Cc2ccc([N+](=O)[O-])s2)cc1` gave UCH37 inh 8.
COc1ccccc1NC(=O)CC(C)=NNC(=O)C12CC3CC(CC(C3)C1)C2 was read as UCH37 inh -3.
`Cc1ccc(-c2ccc(CCC(=O)O)n2NC(=O)c2cccs2)cc1` gave Rtt109 Vps75 0, HDAC3 inhib -2, ALR H2O2 inh 99*, UCH37 inh 0, M18AAP inhibitor 1 and FAS TE block -4.
For Clc1cccc(C=NNc2nc(Cl)nc3ccccc23)c1 the results were UCH37 inh 2.
For CSc1nc2ccc3nc(NC(=O)c4ccc(C)cc4)sc3c2s1 the results were Rtt109 Vps75 -7, HDAC3 inhib -6, ALR H2O2 inh 0, UCH37 inh -53, M18AAP inhibitor -3 and FAS TE block 4.
C[C@@H]1O[C@@H](OC[C@H]2O[C@@H](Oc3cc(O)c4c(=O)cc(-c5ccc(O)c(O)c5)oc4c3)[C@H](O)[C@@H](O)[C@@H]2O)[C@H](O)[C@H](O)[C@H]1O was read as Rtt109 Vps75 7, HDAC3 inhib 11, ALR H2O2 inh 99*, UCH37 inh 6 and FAS TE block -12.
`COc1c(O)ccc(/C=C(\C#N)c2nc3ccccc3[nH]2)c1[N+](=O)[O-]` gave Rtt109 Vps75 15, HDAC3 inhib 10, ALR H2O2 inh 87*, UCH37 inh 3, M18AAP inhibitor 0 and FAS TE block 4.
